Legend:
Format in all cases: functional
Homo sapiens [1] = organism: Homo sapiens; assay: Sensory evaluation was done for sweetness at a concentration of 615 p.p.m. against compound potency calculated on weight basis.
Summary of the method: (§1)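 Sweetness tasted in solutions held near pH ~7, so carboxylic acids are ionized. Potency is reported two ways: on a weight basis (Pw) and on a molar basis (Pm).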

Homo sapiens [2] = organism: Homo sapiens; assay: Sensory evaluation was done at a concentration of 615 p.p.m. against property of bitterness.
Summary of the method: (§2)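 Aqueous sample solutions were tasted at about pH 7, so carboxylic acids were in ionized form.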

Homo sapiens [3] = organism: Homo sapiens; assay: Sensory evaluation was done for sweetness at a concentration of 615 p.p.m. against sample intensity relative to 10% sucrose.; summary of the method: as §1
Homo sapiens [4] = organism: Homo sapiens; assay: Sensory evaluation was done for sweetness at a concentration of 615 p.p.m. against compound potency calculated on a molar basis.; summary of the method: as §1
Homo sapiens [5] = organism: Homo sapiens; assay: Sensory evaluation was done at a concentration of 615 p.p.m. against other properties.; summary of the method: as §2
Homo sapiens [6] = organism: Homo sapiens; assay: Sensory evaluation was done at a concentration of 615 p.p.m. against property of sweetness.; summary of the method: as §2
Homo sapiens [7] = organism: Homo sapiens; assay: Sensory evaluation was done for sweetness at a concentration of 650 p.p.m. against compound potency calculated on weight basis.; summary of the method: as §1
Homo sapiens [8] = organism: Homo sapiens; assay: Sensory evaluation was done at a concentration of 650 p.p.m. against property of bitterness.; summary of the method: as §2
Homo sapiens [9] = organism: Homo sapiens; assay: Sensory evaluation was done for sweetness at a concentration of 650 p.p.m. against compound potency calculated on a molar basis.; summary of the method: as §1
Homo sapiens [10] = organism: Homo sapiens; assay: Sensory evaluation was done at a concentration of 650 p.p.m. against property of sweetness.; summary of the method: as §2
Homo sapiens [11] = organism: Homo sapiens; assay: Sensory evaluation was done for sweetness at a concentration of 650 p.p.m. against sample intensity relative to 10% sucrose.; summary of the method: as §1
Homo sapiens [12] = organism: Homo sapiens; assay: Sensory evaluation was done at a concentration of 650 p.p.m. against other properties.; summary of the method: as §2
Homo sapiens [13] = organism: Homo sapiens; assay: Sensory evaluation was done at a concentration of 1000 p.p.m. against property of sweetness.; summary of the method: as §2
Homo sapiens [14] = organism: Homo sapiens; assay: Sensory evaluation was done at a concentration of 1000 p.p.m. against property of bitterness.; summary of the method: as §2
Homo sapiens [15] = organism: Homo sapiens; assay: Sensory evaluation was done for sweetness at a concentration of 1000 p.p.m. against compound potency calculated on a molar basis.
Summary of the method: (§3)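 Solutions were tasted at about pH 7. Sweetness potency was expressed two ways: Pw, calculated on a weight basis, and Pm, calculated on a molar basis.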

Homo sapiens [16] = organism: Homo sapiens; assay: Sensory evaluation was done for sweetness at a concentration of 1000 p.p.m. against compound potency calculated on weight basis.; summary of the method: as §3
Homo sapiens [17] = organism: Homo sapiens; assay: Sensory evaluation was done for sweetness at a concentration of 1000 p.p.m. against sample intensity relative to 10% sucrose.; summary of the method: as §2
Homo sapiens [18] = organism: Homo sapiens; assay: Sensory evaluation was done at a concentration of 1000 p.p.m. against other properties.; summary of the method: as §2
Homo sapiens [19] = organism: Homo sapiens; assay: Sensory evaluation was done for sweetness at a concentration of 750 p.p.m. against sample intensity relative to 10% sucrose.; summary of the method: as §1
Homo sapiens [20] = organism: Homo sapiens; assay: Sensory evaluation was done for sweetness at a concentration of 750 p.p.m. against compound potency calculated on weight basis.; summary of the method: as §1
Homo sapiens [21] = organism: Homo sapiens; assay: Sensory evaluation was done at a concentration of 750 p.p.m. against property of sweetness.; summary of the method: as §2
Homo sapiens [22] = organism: Homo sapiens; assay: Sensory evaluation was done for sweetness at a concentration of 750 p.p.m. against compound potency calculated on a molar basis.; summary of the method: as §1
Homo sapiens [23] = organism: Homo sapiens; assay: Sensory evaluation was done at a concentration of 750 p.p.m. against other properties.; summary of the method: as §2
Homo sapiens [24] = organism: Homo sapiens; assay: Sensory evaluation was done at a concentration of 750 p.p.m. against property of bitterness.; summary of the method: as §2
Homo sapiens [25] = organism: Homo sapiens; assay: Sensory evaluation was done at a concentration of 500 p.p.m. against other properties.; summary of the method: as §2
Homo sapiens [26] = organism: Homo sapiens; assay: Sensory evaluation was done for sweetness at a concentration of 500 p.p.m. against sample intensity relative to 10% sucrose.; summary of the method: as §1
Homo sapiens [27] = organism: Homo sapiens; assay: Sensory evaluation was done at a concentration of 500 p.p.m. against property of sweetness.; summary of the method: as §2
Homo sapiens [28] = organism: Homo sapiens; assay: Sensory evaluation was done for sweetness at a concentration of 500 p.p.m. against compound potency calculated on weight basis.; summary of the method: as §1
Homo sapiens [29] = organism: Homo sapiens; assay: Sensory evaluation was done for sweetness at a concentration of 500 p.p.m. against compound potency calculated on a molar basis.; summary of the method: as §1
Homo sapiens [30] = organism: Homo sapiens; assay: Sensory evaluation was done at a concentration of 500 p.p.m. against property of bitterness.; summary of the method: as §2

C=C1C[C@@]23CC[C@H]4[C@@](C)(CCC[C@@]4(C)C(=O)OCCC(N)C(=O)O)[C@@H]2CC[C@]1(O[C@@H]1O[C@@H](CO)[C@@H](O)[C@H](O)[C@@H]1O[C@@H]1O[C@@H](CO)[C@@H](O)[C@H](O)[C@@H]1O)C3 (some centres not stated)
Pw (Homo sapiens [1]): 200
Sensory evaluation (Homo sapiens [2]): 35
Ip (Homo sapiens [3]): 1.2
Pm (Homo sapiens [4]): 420
Sensory evaluation (Homo sapiens [5]): 5
Sensory evaluation (Homo sapiens [6]): 60

C=C1C[C@@]23CC[C@H]4[C@@](C)(CCC[C@@]4(C)C(=O)OCCCP(=O)([O-])O)[C@@H]2CC[C@]1(O[C@@H]1O[C@@H](CO)[C@@H](O)[C@H](O)[C@@H]1O[C@@H]1O[C@@H](CO)[C@@H](O)[C@H](O)[C@@H]1O)C3.[Na+]
Pw (Homo sapiens [7]): 120
Sensory evaluation (Homo sapiens [8]): 8
Pm (Homo sapiens [9]): 280
Sensory evaluation (Homo sapiens [10]): 87
Ip (Homo sapiens [11]): 0.8
Sensory evaluation (Homo sapiens [12]): 5

C=C1C[C@@]23CC[C@H]4[C@@](C)(CCC[C@@]4(C)C(=O)OC(CCN)C(=O)O)[C@@H]2CC[C@]1(O[C@@H]1O[C@@H](CO)[C@@H](O)[C@H](O)[C@@H]1O[C@@H]1O[C@@H](CO)[C@@H](O)[C@H](O)[C@@H]1O)C3 (some centres not stated)
Pw (Homo sapiens [7]): 170
Sensory evaluation (Homo sapiens [8]): 18
Pm (Homo sapiens [9]): 360
Sensory evaluation (Homo sapiens [10]): 79
Ip (Homo sapiens [11]): 1.1
Sensory evaluation (Homo sapiens [12]): 3

CC1=CC(=O)NS(=O)(=O)O1 [ACESULFAME]
Sensory evaluation (Homo sapiens [13]): 83
Sensory evaluation (Homo sapiens [14]): 16
Pm (Homo sapiens [15]): 55
Pw (Homo sapiens [16]): 100
Ip (Homo sapiens [17]): 1
Sensory evaluation (Homo sapiens [18]): 1

COC(=O)[C@H](Cc1ccccc1)NC(=O)[C@@H](N)CC(=O)O [ASPARTAME]
Ip (Homo sapiens [19]): 1
Pw (Homo sapiens [20]): 130
Sensory evaluation (Homo sapiens [21]): 100
Pm (Homo sapiens [22]): 85
Sensory evaluation (Homo sapiens [23]): 0
Sensory evaluation (Homo sapiens [24]): 0

C=C1C[C@@]23CC[C@H]4[C@@](C)(CCC[C@@]4(C)C(=O)O[C@@H]4O[C@H](CO)[C@@H](O)[C@H](O)[C@H]4O)[C@@H]2CC[C@]1(O[C@@H]1O[C@H](CO)[C@@H](O)[C@H](O)[C@H]1O[C@@H]1O[C@H](CO)[C@@H](O)[C@H](O)[C@H]1O)C3 [STEVIOSIDE]
Sensory evaluation (Homo sapiens [25]): 8
Ip (Homo sapiens [26]): 0.9
Sensory evaluation (Homo sapiens [27]): 62
Pw (Homo sapiens [28]): 190
Pm (Homo sapiens [29]): 440
Sensory evaluation (Homo sapiens [30]): 30

C=C1C[C@@]23CC[C@H]4[C@@](C)(CCC[C@@]4(C)C(=O)[O-])[C@@H]2CC[C@]1(O[C@@H]1O[C@@H](CO)[C@@H](O)[C@H](O)[C@@H]1O[C@@H]1O[C@@H](CO)[C@@H](O)[C@H](O)[C@@H]1O)C3.[Na+] [Steviolbioside]
Sensory evaluation (Homo sapiens [13]): 65
Sensory evaluation (Homo sapiens [14]): 35
Pm (Homo sapiens [15]): 190
Pw (Homo sapiens [16]): 100
Ip (Homo sapiens [17]): 1
Sensory evaluation (Homo sapiens [18]): 0
